Laboratory results: ChEMBL document CHEMBL3085642, “Synthesis and evaluation of novel 4-nitropyrrole-based 1,3,4-oxadiazole derivatives as antimicrobial and anti-tubercular agents” (Eur J Med Chem, 2013)
Values after ≈ are worked out from the molar mass of the structure shown.

Experiments:
Candida albicans [1] = assay: Antifungal activity against Candida albicans after 48 hrs by two fold agar dilution method; assay type: functional
Method in brief: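 Two-fold serial dilutions in DMSO were tested against C. albicans by agar dilution. Cultures were incubated for 48 h at 35 °C and growth was monitored. MIC was taken as the lowest concentration (highest dilution) that arrested fungal growth.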

Candida albicans [2] = assay: Ratio of ampotericin-B MIC to compound MIC against Candida albicans; assay type: functional
Staphylococcus aureus [3] = assay: Antibacterial activity against methicillin-susceptible Staphylococcus aureus ATCC 35556 by broth dilution method; assay type: functional
Staphylococcus aureus [4] = assay: Antibacterial activity against Staphylococcus aureus ATCC 25923 by two fold broth dilution method; assay type: functional
Staphylococcus aureus [5] = assay: Antibacterial activity against methicillin-resistant Staphylococcus aureus ATCC 43866 by broth dilution method; assay type: functional
Escherichia coli = assay: Antibacterial activity against Escherichia coli ATCC 25922 by two fold broth dilution method; assay type: functional
Klebsiella pneumoniae = assay: Antibacterial activity against Klebsiella pneumoniae by two fold broth dilution method; assay type: functional
Staphylococcus aureus [6] = assay: Ratio of ciprofloxacin MIC to compound MIC against Staphylococcus aureus ATCC 25923; assay type: functional
Vero = assay: Cytotoxicity against african green monkey Vero cells after 72 hrs by MTT assay; assay type: cell-based; conditions: Chlorocebus sabaeus
Method in brief: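 Vero cells were exposed to compounds for 72 h. Viability was measured by cellular conversion of MTT into formazan (non-radioactive proliferation assay), and the cytotoxic concentration was reported as IC50.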

Bacillus spizizenii = assay: Antibacterial activity against Bacillus subtilis ATCC 6633 by two fold broth dilution method; assay type: functional
[7] = test system: Mycobacterium tuberculosis; assay: Antitubercular activity against Mycobacterium tuberculosis H37Rv after 7 days by resazurin microtitre assay; assay type: functional; conditions: 168 h
Staphylococcus aureus [8] = assay: Ratio of ciprofloxacin MIC to compound MIC against methicillin-susceptible Staphylococcus aureus ATCC 35556; assay type: functional

SMILES	MIC (Candida albicans [1]) [µg/mL]	Ratio (Candida albicans [2])	MIC (Staphylococcus aureus [3]) [µg/mL]	MIC (Staphylococcus aureus [4]) [µg/mL]	MIC (Staphylococcus aureus [5]) [µg/mL]	MIC (Escherichia coli) [µg/mL]	MIC (Klebsiella pneumoniae) [µg/mL]	Ratio (Staphylococcus aureus [6])	IC50 (Vero) [µM]	MIC (Bacillus spizizenii) [µg/mL]	MIC [7] [µg/mL]	Ratio (Staphylococcus aureus [8])
C[C@@H]1[C@H](O)[C@@H](C)/C=C/C=C/C=C/C=C/C=C/C=C/C=C/[C@H](O[C@@H]2O[C@H](C)[C@@H](O)[C@H](N)[C@@H]2O)C[C@@H]2O[C@](O)(C[C@@H](O)C[C@@H](O)[C@H](O)CC[C@@H](O)C[C@@H](O)CC(=O)O[C@H]1C)C[C@H](O)[C@H]2C(=O)O [AMPHOTERICIN B]	3.12 (≈ 3.38 µM)											
Cn1cc([N+](=O)[O-])cc1-c1nnc(-c2cccs2)o1	1.56 (≈ 5.65 µM)	2	1.56 (≈ 5.65 µM)	0.78 (≈ 2.82 µM)	1.56 (≈ 5.65 µM)	6.25 (≈ 22.6 µM)	50 (≈ 181 µM)	2	521	1.56 (≈ 5.65 µM)		
COc1cccc(OC)c1-c1nnc(-c2cc([N+](=O)[O-])c[nH]2)o1	3.12 (≈ 9.88 µM)		1.56 (≈ 4.93 µM)	1.56 (≈ 4.93 µM)	3.12 (≈ 9.88 µM)	3.12 (≈ 9.88 µM)	25 (≈ 79 µM)		170	3.12 (≈ 9.88 µM)	5.4 (≈ 17.1 µM)	
O=[N+]([O-])c1c[nH]c(-c2nnc(-c3ccccc3O)o2)c1	3.12 (≈ 11.5 µM)		1.56 (≈ 5.73 µM)	1.56 (≈ 5.73 µM)	3.12 (≈ 11.5 µM)	1.56 (≈ 5.73 µM)	25 (≈ 91.8 µM)		375	3.12 (≈ 11.5 µM)	2.1 (≈ 7.71 µM)	
Cn1cc([N+](=O)[O-])cc1-c1nnc(-c2ccccc2OC(F)(F)F)o1	1.56 (≈ 4.4 µM)	2	0.39 (≈ 1.1 µM)	0.78 (≈ 2.2 µM)	1.56 (≈ 4.4 µM)	3.12 (≈ 8.82 µM)	12.5 (≈ 35.3 µM)	2	308	1.56 (≈ 4.4 µM)	3.8 (≈ 10.7 µM)	2
O=[N+]([O-])c1c[nH]c(-c2nnc(-c3cccs3)o2)c1	6.25 (≈ 23.8 µM)		3.12 (≈ 11.9 µM)	1.56 (≈ 5.95 µM)	3.12 (≈ 11.9 µM)	1.56 (≈ 5.95 µM)	25 (≈ 95.3 µM)		418	1.56 (≈ 5.95 µM)	87.1 (≈ 332 µM)	
Cc1ccc(-c2nnc(-c3cc([N+](=O)[O-])c[nH]3)o2)s1	3.12 (≈ 11.3 µM)		1.56 (≈ 5.65 µM)	1.56 (≈ 5.65 µM)	3.12 (≈ 11.3 µM)	6.25 (≈ 22.6 µM)	25 (≈ 90.5 µM)		329	3.12 (≈ 11.3 µM)		
O=[N+]([O-])c1c[nH]c(-c2nnc(C3CCCNC3)o2)c1 (stereo not drawn)	3.12 (≈ 11.9 µM)		1.56 (≈ 5.93 µM)	1.56 (≈ 5.93 µM)	3.12 (≈ 11.9 µM)	3.12 (≈ 11.9 µM)	25 (≈ 95 µM)		318	3.12 (≈ 11.9 µM)	12.5 (≈ 47.5 µM)	
Cc1ccc(-c2nnc(-c3cc([N+](=O)[O-])cn3C)o2)s1	1.56 (≈ 5.37 µM)	2	1.56 (≈ 5.37 µM)	0.78 (≈ 2.69 µM)	1.56 (≈ 5.37 µM)	6.25 (≈ 21.5 µM)	12.5 (≈ 43.1 µM)	2	98.3	1.56 (≈ 5.37 µM)		
O=[N+]([O-])c1c[nH]c(-c2nnc(-c3cc4cc(Cl)ccc4[nH]3)o2)c1	3.12 (≈ 9.48 µM)		1.56 (≈ 4.73 µM)	1.56 (≈ 4.73 µM)	3.12 (≈ 9.48 µM)	1.56 (≈ 4.73 µM)	25 (≈ 75.8 µM)		329	3.12 (≈ 9.48 µM)	3.4 (≈ 10.3 µM)	
NNC(=O)c1ccncc1 [ISONIAZID]											0.4 (≈ 2.92 µM)	
Cn1cc([N+](=O)[O-])cc1-c1nnc(-c2cc3ccccc3[nH]2)o1	1.56 (≈ 5.04 µM)	2	0.39 (≈ 1.26 µM)	0.78 (≈ 2.52 µM)	1.56 (≈ 5.04 µM)	6.25 (≈ 20.2 µM)	12.5 (≈ 40.4 µM)	2	109	1.56 (≈ 5.04 µM)		2
O=[N+]([O-])c1c[nH]c(-c2nnc(C3(c4ccccc4)CC3)o2)c1	25 (≈ 84.4 µM)		1.56 (≈ 5.27 µM)	0.78 (≈ 2.63 µM)	3.12 (≈ 10.5 µM)	1.56 (≈ 5.27 µM)	25 (≈ 84.4 µM)	2	380	3.12 (≈ 10.5 µM)	56.8 (≈ 192 µM)	
Cn1cc([N+](=O)[O-])cc1-c1nnc(-c2ccco2)o1	1.56 (≈ 6 µM)	2	1.56 (≈ 6 µM)	0.78 (≈ 3 µM)	1.56 (≈ 6 µM)	3.12 (≈ 12 µM)	50 (≈ 192 µM)	2	190	1.56 (≈ 6 µM)	60.2 (≈ 231 µM)	
O=[N+]([O-])c1c[nH]c(-c2nnc(-c3cccc([N+](=O)[O-])c3O)o2)c1	3.12 (≈ 9.85 µM)		1.56 (≈ 4.92 µM)	1.56 (≈ 4.92 µM)	3.12 (≈ 9.85 µM)	6.25 (≈ 19.7 µM)	25 (≈ 78.8 µM)		498	3.12 (≈ 9.85 µM)	1.8 (≈ 5.67 µM)	
